In ChEMBL document CHEMBL3758119, “Functionalized imidazolium and benzimidazolium salts as paraoxonase 1 inhibitors: Synthesis, characterization and molecular docking studies” (Bioorg Med Chem, 2016):

Target: T1, Serum paraoxonase/arylesterase 1 (Homo sapiens, UniProt P27169)
Assay: Competitive inhibition of human serum PON1 using paraoxon as substrate by Lineweaver-Burk plot analysis
Conditions: not given; call rule not given here
Summary of the method: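 Human serum PON1 purified by ammonium sulphate precipitation (60–80%) and hydrophobic interaction chromatography, stored with 2 mM CaCl2. Paraoxon hydrolysis followed by p-nitrophenol appearance at 412 nm for 2 min at 37 °C, pH 8.00. Eight paraoxon concentrations (0.5–1.2 mM) run at two inhibitor concentrations (6.7 µM and 4.7 µM). Readings taken in duplicate and corrected for non-enzymatic hydrolysis. Ki and inhibition type taken from Lineweaver–Burk plots.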

T1 sequence (P27169 whole entry): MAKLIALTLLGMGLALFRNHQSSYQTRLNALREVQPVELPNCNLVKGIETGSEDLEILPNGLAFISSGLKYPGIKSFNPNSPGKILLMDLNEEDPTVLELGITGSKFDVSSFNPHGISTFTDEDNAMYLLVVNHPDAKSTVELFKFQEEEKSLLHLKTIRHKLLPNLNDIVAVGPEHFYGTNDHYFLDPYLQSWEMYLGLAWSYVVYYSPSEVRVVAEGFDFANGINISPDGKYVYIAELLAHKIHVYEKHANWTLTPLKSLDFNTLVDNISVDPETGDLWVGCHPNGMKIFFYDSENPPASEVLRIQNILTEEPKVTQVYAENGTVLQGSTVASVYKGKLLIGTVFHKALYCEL

Row | Compound | Ki [µM]
1 | CCCCn1cc[n+](Cc2cc(=O)oc3cc(C)cc(C)c23)c1 | 2.39

Target: T1, Serum paraoxonase/arylesterase 1
Assay: Inhibition of human serum PON1 using paraoxon as substrate by spectrophotometric analysis
Conditions: not given
Summary of the method: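 PON1 purified from human serum (ammonium sulphate precipitation, then hydrophobic interaction chromatography; stored with 2 mM CaCl2). Paraoxon 2 mM final; p-nitrophenol release followed at 412 nm for 2 min at 37 °C. Five inhibitor concentrations tested. Activity without compound taken as 100%. Measured in duplicate and corrected for non-enzymatic hydrolysis. IC50 read from activity-percentage graphs.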

Row | Compound | IC50
2 | Cc1n(C)cc[n+]1Cn1nnc2ccccc21.[Cl-] | Not Active
3 | COc1cc(C[n+]2cn(Cn3nnc4ccccc43)c3ccccc32)cc(OC)c1OC.[Cl-] | Not Active
4 | Cn1cc[n+](Cn2nnc3ccccc32)c1.[Cl-] | Not Active
5 | CCCCn1cc[n+](Cn2nnc3ccccc32)c1.[Cl-] | Not Active
6 | [Cl-].c1ccc2c(c1)nnn2Cn1c[n+](Cn2nnc3ccccc32)c2ccccc21 | Not Active

Same assay, conditions: read-out: IC50

Row | Compound | IC50 [µM]
7 | Cc1cc(C)c2c(CCl)cc(=O)oc2c1 | 31.4
8 | c1ccc(C[n+]2cn(Cn3nnc4ccccc43)c3ccccc32)cc1 | 2060
9 | c1ccc2c(c1)ncn2Cn1nnc2ccccc21 | 564
10 | CC(C)(C)c1ccc2oc(=O)cc(CCl)c2c1 | 40
11 | Cc1n(C)cc[n+]1Cc1nc2ccccc2[nH]1 | 626
12 | Cn1cc[n+](Cc2nc3ccccc3[nH]2)c1 | 19
13 | Cc1ccc2c(C[n+]3cn(Cn4nnc5ccccc54)c4ccccc43)cc(=O)oc2c1C | 237
14 | CCCCn1cc[n+](Cc2cc(=O)oc3cc(C)cc(C)c23)c1 | 6.37
15 | Cc1ccc2c(CCl)cc(=O)oc2c1C | 21.4
16 | O=C1COc2ccc(C(=O)C[n+]3cn(Cn4nnc5ccccc54)c4ccccc43)cc2N1 | 8.76
17 | Cc1cc(C)c2c(C[n+]3ccn(C)c3C)cc(=O)oc2c1 | 317
18 | CCCCn1cc[n+](Cc2nc3ccccc3[nH]2)c1 | 29
19 | CC(C)(C)c1ccc2oc(=O)cc(C[n+]3cn(Cn4nnc5ccccc54)c4ccccc43)c2c1 | 627
20 | Cc1cc(C)c2c(C[n+]3ccn(C)c3)cc(=O)oc2c1 | 23.7
21 | Cc1ccc(-c2cc3cc(O)c(O)cc3oc2=O)cc1 | 3
22 | CCCC[n+]1cn(Cn2nnc3ccccc32)c2ccccc21 | 3330
